Experimental data published in ChEMBL document CHEMBL3352012, “Synthesis and evaluation of novel podophyllotoxin derivatives as potential antitumor agents” (Eur J Med Chem, 2014).
Active and inactive are the calls of the source. The rule behind the calls is not given here.

Legend:
K562/A02 [1] = test: Induction of apoptosis in human K562/A02 cells assessed as induction of abnormal mitotic figures at 6 uM after 48 hrs by Hoechst-33342 staining based fluorescence microscopy; format: functional, cell-based
In short: (§1)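 K562/A02 cells treated 48 h at 3, 6 or 12 concentration levels alongside untreated control and 6 etoposide; nuclei stained with Hoechst 33342 and viewed by fluorescence microscopy at 400× for chromatin condensation, nuclear fragmentation and other apoptotic morphology.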

K562/A02 [2] = test: Induction of apoptosis in human K562/A02 cells assessed as late apoptotic cells level at 12 uM after 48 hrs by Annexin V-FITC and propidium iodide double staining based flow cytometry (reference value: 1.58%); format: functional
K562/A02 [3] = test: Induction of apoptosis in human K562/A02 cells assessed as late apoptotic cells level at 3 uM after 48 hrs by Annexin V-FITC and propidium iodide double staining based flow cytometry (reference value: 1.58%); format: functional
[4] = Reduction in MDR1 mRNA expression in human K562/A02 cells at 6 uM incubated for 48 hrs by RT-PCR method relative to untreated control; format: functional, cell-based
In short: (§2)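 K562 and K562/A02 cells seeded 1 × 10⁵/well in 10% FCS/RPMI-1640; compound added 24 h later, then cultured another 48 h. Total RNA extracted with Trizol, checked at 260/280 nm, reverse transcribed; MDR-1 (157 bp) and β-actin (540 bp) amplified, products run on agarose gel, stained, MDR-1 normalised to β-actin against untreated control.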

K562/A02 [5] = test: Induction of apoptosis in human K562/A02 cells assessed as induction of cell shrinkage and detachment at 12 uM after 48 hrs by Hoechst-33342 staining based fluorescence microscopy; format: functional; in short: as §1
K562/A02 [6] = test: Induction of apoptosis in human K562/A02 cells assessed as necrotic cells level at 6 uM after 48 hrs by Annexin V-FITC and propidium iodide double staining based flow cytometry (reference value: 1.53%); format: functional
HeLa = test: Cytotoxicity against human HeLa cells after 48 hrs by MTT assay; format: functional, cell-based
In short: (§3)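 Cells kept in RPMI-1640 with 10% FBS, 2 mmol/L glutamine, penicillin and streptomycin at 37 °C, 5% CO2. Seeded at 5 × 10³ cells/well and left 24 h to attach, then exposed to compounds or etoposide reference for 48 h. MTT (5 mg/mL) added for 4 h at 37 °C, supernatant removed, formazan dissolved in DMSO, absorbance read at 490 nm.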

K562/A02 [7] = test: Induction of apoptosis in human K562/A02 cells assessed as induction of membrane blebbing at 12 uM after 48 hrs by Hoechst-33342 staining based fluorescence microscopy; format: functional, cell-based; in short: as §1
K562/A02 [8] = test: Induction of apoptosis in human K562/A02 cells assessed as early apoptotic cells level at 6 uM after 48 hrs by Annexin V-FITC and propidium iodide double staining based flow cytometry (reference value: 6.23%); format: functional
K562/A02 [9] = test: Induction of apoptosis in human K562/A02 cells assessed as induction of chromatin condensation at 12 uM after 48 hrs by Hoechst-33342 staining based fluorescence microscopy; format: functional, cell-based; in short: as §1
K562/A02 [10] = test: Induction of apoptosis in human K562/A02 cells assessed as necrotic cells level at 12 uM after 48 hrs by Annexin V-FITC and propidium iodide double staining based flow cytometry (reference value: 1.53%); format: functional
K562/A02 [11] = test: Induction of apoptosis in human K562/A02 cells assessed as early apoptotic cells level at 3 uM after 48 hrs by Annexin V-FITC and propidium iodide double staining based flow cytometry (reference value: 6.23%); format: functional
K562 [12] = test: Resistance index, ratio of IC50 for human K562/A02 cells to IC50 for human K562 cells; format: functional
K562/A02 [13] = test: Induction of apoptosis in human K562/A02 cells assessed as induction of large cytoplasmic vacuoles at 6 uM after 48 hrs by Hoechst-33342 staining based fluorescence microscopy; format: functional, cell-based; in short: as §1
K562/A02 [14] = test: Induction of apoptosis in human K562/A02 cells at 12 uM after 48 hrs by Annexin V-FITC and propidium iodide double staining based flow cytometry (reference value: 7.9 +/- 1.34%); format: functional
K562/A02 [15] = test: Induction of apoptosis in human K562/A02 cells assessed as early apoptotic cells level at 12 uM after 48 hrs by Annexin V-FITC and propidium iodide double staining based flow cytometry (reference value: 6.23%); format: functional
K562/A02 [16] = test: Induction of apoptosis in human K562/A02 cells assessed as viable cells level at 6 uM after 48 hrs by Annexin V-FITC and propidium iodide double staining based flow cytometry (reference value: 90.7%); format: functional
K562/A02 [17] = test: Induction of apoptosis in human K562/A02 cells assessed as late apoptotic cells level at 6 uM after 48 hrs by Annexin V-FITC and propidium iodide double staining based flow cytometry (reference value: 1.58%); format: functional
[18] = Reduction in MDR1 mRNA expression in human K562/A02 cells at 6 uM incubated for 48 hrs by RT-PCR method; format: functional, cell-based; in short: as §2
[19] = (§4) Cytotoxicity against human K562/A02 cells after 48 hrs by MTT assay; format: functional, cell-based; settings: K562/A02, 48 h; in short: as §3
K562/A02 [20] = test: as §4; format: functional, cell-based; in short: as §3
K562/A02 [21] = test: Induction of apoptosis in human K562/A02 cells assessed as viable cells level at 12 uM after 48 hrs by Annexin V-FITC and propidium iodide double staining based flow cytometry (reference value: 90.7%); format: functional
[22] = Reduction in MDR1 mRNA expression in human K562/A02 cells incubated for 48 hrs by RT-PCR method; format: functional, cell-based; in short: as §2
K562/A02 [23] = test: Induction of apoptosis in human K562/A02 cells assessed as induction of large cells formation at 6 uM after 48 hrs by Hoechst-33342 staining based fluorescence microscopy; format: functional, cell-based; in short: as §1
K562/A02 [24] = test: Induction of apoptosis in human K562/A02 cells assessed as induction of nuclear fragmentation at 12 uM after 48 hrs by Hoechst-33342 staining based fluorescence microscopy; format: functional, cell-based; in short: as §1
K562 [25] = test: Cytotoxicity against human K562 cells after 48 hrs by MTT assay; format: functional, cell-based; in short: as §3
[26] = Reduction in MDR1 mRNA expression in human K562/A02 cells assessed as MDR1 mRNA levels at 12 uM incubated for 48 hrs by RT-PCR method (reference value: 100%); format: functional, cell-based; set-up: scale not given: the % may be the effect or the level left; in short: as §2
K562/A02 [27] = test: Induction of apoptosis in human K562/A02 cells assessed as viable cells level at 3 uM after 48 hrs by Annexin V-FITC and propidium iodide double staining based flow cytometry (reference value: 90.7%); format: functional
K562/A02 [28] = test: Induction of apoptosis in human K562/A02 cells assessed as necrotic cells level at 3 uM after 48 hrs by Annexin V-FITC and propidium iodide double staining based flow cytometry (reference value: 1.53%); format: functional
K562/A02 [29] = test: Induction of apoptosis in human K562/A02 cells assessed as induction of multinucleation at 6 uM after 48 hrs by Hoechst-33342 staining based fluorescence microscopy; format: functional, cell-based; in short: as §1

COc1cc([C@@H]2c3cc4c(cc3[C@@H](NCc3ccc([N+](=O)[O-])o3)[C@H]3COC(=O)[C@H]23)OCO4)cc(OC)c1OC
Activity (K562/A02 [1]): Active | Activity (K562/A02 [2]): 8.05% | Activity (K562/A02 [3]): 4.02% | inhibition [4]: 70% | Activity (K562/A02 [5]): Active | Activity (K562/A02 [6]): 13.5% | IC50 (HeLa): 7.55 µM | Activity (K562/A02 [7]): Active | Activity (K562/A02 [8]): 28.2% | Activity (K562/A02 [9]): Active | Activity (K562/A02 [10]): 1.09% | Activity (K562/A02 [11]): 14.8% | Ratio IC50 (K562 [12]): 0.905 | Activity (K562/A02 [13]): Active | Activity (K562/A02 [14]): 65.35% | Activity (K562/A02 [15]): 56.3% | Activity (K562/A02 [16]): 46.4% | Activity (K562/A02 [17]): 11.9% | MDR1 mRNA reduction (qualitative) [18]: Active | IC50 [19]: 5.42 µM | growth inhibition (GI) (K562/A02 [20]): Dose-dependent effect | Activity (K562/A02 [21]): 34.5% | inhibition [22]: Dose-dependent effect | Activity (K562/A02 [23]): Active | Activity (K562/A02 [24]): Active | growth inhibition (GI) (K562 [25]): Dose-dependent effect | IC50 (K562 [25]; K562, 48 h): 5.99 µM | Activity [26]: 31.2% | Activity (K562/A02 [27]): 77.3% | Activity (K562/A02 [28]): 3.9% | Activity (K562/A02 [29]): Active
